According to ChEMBL document CHEMBL1275586, “Phenotypic susceptibility to bevirimat in isolates from HIV-1-infected patients without prior exposure to bevirimat” (Antimicrob Agents Chemother, 2010):

Key:
Format in all cases: functional, MT2
[1] = system: Human immunodeficiency virus 1; experiment: Antiviral activity against Human immunodeficiency virus 1 isolate 7 harboring Gag-capsid I138L, I147L, S173A, V215L, I223V, T242N, G248A, N252A, I126T, T280V and E312D mutant gene and protease K20R, M36I, R41K, M46I, L63Q, I64V, P79S, V82F and L90M mutant gene infected in human MT-2 cells by XTT-assay relative to wild-type
Procedure, shortened: (§1)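 Patient Gag-protease (SfoI-XmaI) fragments were ligated into the pXXLAI backbone, with colonies pooled to keep quasispecies. Virus came from 293T transfection, harvested at 2 days. MT-2 infection at 37°C used an input giving XTT signal-to-noise of 2.5–4.0 (≈MOI 0.001). Cells at ≈17,000/well with drug dilutions, 5 days, 37°C; XTT 1 h, A450–650. EC50 from % cell death; fold change vs wild-type LAI.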

[2] = system: Human immunodeficiency virus 1; experiment: Antiviral activity against Human immunodeficiency virus 1 isolate 21 harboring Gag-capsid I138L, A146P, I147L/I, V159I/V, E211D, V215L, N252H/N, R286K/R and K331R/K mutant gene and protease E35D, M36I, S37N, I62V and L63C mutant gene infected in human MT-2 cells by XTT-assay relative to wild-type; procedure, shortened: as §1
[3] = system: Human immunodeficiency virus 1; experiment: Antiviral activity against Human immunodeficiency virus 1 isolate 26 harboring Gag-capsid I138L, A146S, I147L, E312D, A326S, L337M, and A340G mutant gene and protease T4S, L10F, V11L, I13V, I15V, K20A, V32I, L33F, M36I, S37D, K43T, M46I, I54L, I62V, L63P, A71I, I72K, G73T, I84V,I85V, L89V and L90M mutant gene infected in human MT-2 cells by XTT-assay relative to wild-type; procedure, shortened: as §1
[4] = system: Human immunodeficiency virus 1; experiment: Antiviral activity against Human immunodeficiency virus 1 isolate 36 harboring Gag-capsid I138L, A146P, S165N/S, E207D, V215L and E312D mutant gene and protease K14R/K, I15V, E35D, S37D, R57K/R and L63P mutant gene infected in human MT-2 cells by XTT-assay relative to wild-type; procedure, shortened: as §1
[5] = system: Human immunodeficiency virus 1; experiment: Antiviral activity against Human immunodeficiency virus 1 isolate 20 harboring Gag-capsid I138L, V215L, V218P, H219Q, M228I, E230D, G248T, T280A, E312D, A340G and G357S mutant gene and protease L10F, A22V, D30N, S37N, K45R, I54L, I62V, L63P, A71V, V77I, I84V, N88D and Q92K mutant gene infected in human MT-2 cells by XTT-assay relative to wild-type; procedure, shortened: as §1
[6] = system: Human immunodeficiency virus 1; experiment: Antiviral activity against Human immunodeficiency virus 1 isolate 5 harboring Gag-capsid I138M, V159I, T280V and S310T mutant gene and protease I13V, D30N, L33I, E35D, M36I, S37N, M46I/L, I54V, I62V, L63P, I66M/I, A71N/T, I72T/I, V82L/V, N88D, L90M and I93L/I mutant gene infected in human MT-2 cells by XTT-assay relative to wild-type; procedure, shortened: as §1
[7] = system: Human immunodeficiency virus 1; experiment: Antiviral activity against Human immunodeficiency virus 1 isolate 30 harboring Gag-capsid I138L, V215L, R286K and Q311A mutant gene and protease I13V, E35D, S37N and L63P mutant gene infected in human MT-2 cells by XTT-assay relative to wild-type; procedure, shortened: as §1
[8] = system: Human immunodeficiency virus 1; experiment: Antiviral activity against Human immunodeficiency virus 1 isolate 25 harboring Gag-capsid I138M, S173A, V215L, N252S, I256T, S310T/S, A340G and E345D mutant gene and protease L10F, V11I, I13V, K20I, V32I, L33F, E34Q, E35D, M36I, S37N, K43T, M46I, F53Y, I54L, Q61N, I62V, L63T, I64V, A71L, T74S, L76V, I84V, L90M and I93L mutant gene infected in human MT-2 cells by XTT-assay relative to wild-type; procedure, shortened: as §1
[9] = system: Human immunodeficiency virus 1; experiment: Antiviral activity against Human immunodeficiency virus 1 isolate 10 harboring Gag-capsid I138L, I147L, V159I, V215L, G248A, I256V, T280V, R286K and N315H mutant gene and protease L10I, K20R, E35D, M36I, S37N, R41K, K45R, F53L, I54V, L63P, I64V, A71T, V82A, L90M and I93L mutant gene infected in human MT-2 cells by XTT-assay relative to wild-type; procedure, shortened: as §1
[10] = system: Human immunodeficiency virus 1; experiment: Antiviral activity against Human immunodeficiency virus 1 isolate 31 harboring Gag-capsid I138L, S173T, V215L, I223N, M228L, G248Q, N252H, T280V and E312D mutant gene and protease I13V, K14R/K, M36I, S37N, I64V, H69K and I72V mutant gene infected in human MT-2 cells by XTT-assay relative to wild-type; procedure, shortened: as §1
[11] = system: Human immunodeficiency virus 1; experiment: Antiviral activity against Human immunodeficiency virus 1 isolate 33 harboring Gag-capsid I138L, V215L, V218P, H219Q, I223V, M228I, G248T, N252S, N253T, I256M, E312D and A326S mutant gene and protease T12S/T, I13V/I, I15V, L19I, S37T, L63V/A/P/L and I72V/I mutant gene infected in human MT-2 cells by XTT-assay relative to wild-type; procedure, shortened: as §1
[12] = system: Human immunodeficiency virus 1; experiment: Antiviral activity against Human immunodeficiency virus 1 isolate 34 harboring Gag-capsid I138L, I147L, V159I, V215L, T280V, A309C, S310T, E312D and G357S mutant gene and protease L10I, I13V, E35D, S37N, I62V, L63P and I64M mutant gene infected in human MT-2 cells by XTT-assay relative to wild-type; procedure, shortened: as §1
[13] = system: Human immunodeficiency virus 1; experiment: Antiviral activity against Human immunodeficiency virus 1 isolate 24 harboring Gag-capsid I138L, V159I, V215L, I223A, T239S, N252S, T280V, R286K, S310T and V362I mutant gene and protease L10V, I13V, I15V, K20R, D30N, V32I, L33F, E35D, M36I, S37N, K43T, M46I, I47V, F53L, I54L, I62V, L63P, I66F, A71V, T74S, V82A, N88D, L89V, L90M and I93V mutant gene infected in human MT-2 cells by XTT-assay …
[14] = system: Human immunodeficiency virus 1; experiment: Antiviral activity against Human immunodeficiency virus 1 isolate 39 harboring Gag-capsid A146P, I147L, V215L, M228I, G248A, R286K, A326S, G357S and V362I mutant gene and protease K14R, E35D, M36I, S37N, R41K, K45R, D60E, I62V and I64V mutant gene infected in human MT-2 cells by XTT-assay relative to wild-type; procedure, shortened: as §1
[15] = system: Human immunodeficiency virus 1; experiment: Antiviral activity against Human immunodeficiency virus 1 isolate 29 harboring Gag-capsid I138M, A146P, R286K, T303V and A326S mutant gene and protease L10F, I13V, V32I, M36L, S37N, L38W, P39Q, M46I, I47V, I50V, I62V, L63P, A71I, I72V and V82A mutant gene infected in human MT-2 cells by XTT-assay relative to wild-type; procedure, shortened: as §1

Row | SMILES | fold change (FC) [1] | fold change (FC) [2] | fold change (FC) [3] | fold change (FC) [4] | fold change (FC) [5] | fold change (FC) [6] | fold change (FC) [7] | fold change (FC) [8] | fold change (FC) [9] | fold change (FC) [10] | fold change (FC) [11] | fold change (FC) [12] | fold change (FC) [13] | fold change (FC) [14] | fold change (FC) [15]
1 | COC(=O)N[C@H](C(=O)N[C@@H](Cc1ccccc1)[C@@H](O)CN(Cc1ccc(-c2ccccn2)cc1)NC(=O)[C@@H](NC(=O)OC)C(C)(C)C)C(C)(C)C [ATAZANAVIR] | 1 | 0.8 | 571 | 1.3 | 51.9 | 63.2 | 0.9 | 184 | 8.5 | 1.9 | 1.8 | 1.6 | 590 | 1.4 | 3.2
2 | Cc1cccc(C)c1OCC(=O)N[C@@H](Cc1ccccc1)[C@@H](O)C[C@H](Cc1ccccc1)NC(=O)[C@H](C(C)C)N1CCCNC1=O [LOPINAVIR] | 4.1 | 0.6 | 46.5 | 1.1 | 13.3 | 12.1 | 0.7 | 58.9 | 15.3 | 1.1 | 1.6 | 1.4 | 69 | 0.8 | 89.3
